Assays:
[1] = test system: HL-60; experiment: Effective concentration against HL-60 cell differentiation; assay type: functional, cell-based; details: Homo sapiens
[2] = target: Protein kinase C delta type (Homo sapiens, UniProt Q05655); experiment: Displacement of [3H]PDBu from recombinant Protein kinase C delta
Outline: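 Competitive binding of [3H]PDBu (Kd 2.9 nM) to recombinant PKCδ. Ki derived from the IC50 of the binding curve. Number of repetitions given per compound.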

[3] = test system: HL-60; experiment: Effective concentration against monocytes of HL-60 cells growth inhibition; assay type: functional, cell-based; details: Homo sapiens
Outline: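 HL-60 cells grown in RPMI1640 with 5% FBS (not delipidized), penicillin G and streptomycin, at 37 °C in humidified 5% CO2. Compounds taken from 2 mM ethanol stocks, with final ethanol below 0.5%. Cells seeded at about 8 × 10⁴ cells/mL and counted after 4 days. EC50 for growth inhibition.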

Protein kinase C delta type, sequence (Q05655 whole entry): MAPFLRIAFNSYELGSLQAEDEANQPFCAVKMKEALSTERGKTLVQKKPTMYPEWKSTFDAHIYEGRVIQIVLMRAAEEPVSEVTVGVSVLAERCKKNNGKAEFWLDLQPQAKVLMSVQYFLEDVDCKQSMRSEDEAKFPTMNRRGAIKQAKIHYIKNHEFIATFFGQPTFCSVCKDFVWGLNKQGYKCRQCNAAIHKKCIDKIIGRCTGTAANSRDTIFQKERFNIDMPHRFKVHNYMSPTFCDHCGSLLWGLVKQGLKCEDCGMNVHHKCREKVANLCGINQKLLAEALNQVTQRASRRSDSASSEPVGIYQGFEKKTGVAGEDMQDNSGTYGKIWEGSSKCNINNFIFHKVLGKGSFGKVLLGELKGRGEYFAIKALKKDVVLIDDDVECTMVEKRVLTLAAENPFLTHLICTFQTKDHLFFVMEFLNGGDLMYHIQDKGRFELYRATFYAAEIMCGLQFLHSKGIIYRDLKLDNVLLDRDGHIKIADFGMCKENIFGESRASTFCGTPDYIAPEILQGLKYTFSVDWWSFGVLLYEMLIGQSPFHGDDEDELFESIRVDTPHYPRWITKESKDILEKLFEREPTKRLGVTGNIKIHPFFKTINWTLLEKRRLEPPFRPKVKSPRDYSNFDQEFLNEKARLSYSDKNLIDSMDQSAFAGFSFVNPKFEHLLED

**Q.** What does the source list for CC(C)[C@H]1C(=O)N[C@H](CO)Cc2cc3c(cc2N1C)C1(CCC3)CCC(C)(C)CC1?
**A.** EC50 [1]: 20 nM; Ki [2]: 14 nM

**Q.** Which Ki [2] does the source give for CC(C)[C@H]1C(=O)N[C@H](CO)Cc2cc3c(cc2N1C)C(C)(C)CCC3(C)C here?
**A.** Its Ki is 5100 nM.

**Q.** CC(C)[C@H]1C(=O)N[C@H](CO)Cc2c[nH]c3cccc(c23)N1C [INDOLACTUM] was tested. Which EC50 [3] did it give?
**A.** Its EC50 is 5 nM.

**Q.** And the Ki [2]?
**A.** Its Ki is 80 nM.

**Q.** What does the source list for CCCCCCCCCCC1C(=O)N[C@H](CO)Cc2ccccc2N1C (stereo partly drawn)?
**A.** EC50 [1]: 200 nM; Ki [2]: 3 nM

**Q.** What does the source list for CC(C)[C@H]1C(=O)N[C@H](CO)Cc2cc3c(cc2N1C)CCCC3(C)C?
**A.** EC50 [1]: 7000 nM; Ki [2]: 1700 nM

**Q.** What does the source list for C=C[C@@]1(C)CC[C@](C)(C(C)C)c2cc3c4c(c[nH]c4c21)C[C@@H](CO)NC(=O)[C@H](C(C)C)N3C?
**A.** EC50 [3]: 5 nM; Ki [2]: 0.32 nM

**Q.** How did the EC50 [3] turn out when CC(C)[C@H]1C(=O)N[C@H](CO)Cc2ccccc2N1C was run?
**A.** The EC50 was greater than 1000 nM.

**Q.** And the Ki [2]?
**A.** Its Ki is 1700 nM.

**Q.** How did the EC50 [1] turn out when CC(C)[C@H]1C(=O)N[C@H](CO)Cc2cc3c(cc2N1C)C1(CCCCC1)CCC3 was run?
**A.** Its EC50 is 70 nM.

**Q.** And the Ki [2]?
**A.** The Ki was 19 nM.

**Q.** With CCCCCCCCCCc1ccc2c(c1)C[C@@H](CO)NC(=O)[C@H](C(C)C)N2C as the compound, how does the Ki [2] read?
**A.** Its Ki is 32 nM.

**Q.** How did the Ki [2] turn out when CCCCCCCCCCc1ccc2c(c1)N(C)[C@@H](C(C)C)C(=O)N[C@H](CO)C2 was run?
**A.** Its Ki is 5.9 nM.

**Q.** CC(C)[C@H]1C(=O)N[C@H](CO)Cc2cc3c(cc2N1C)C(C)(C)CCC3 was tested. Which Ki [2] did it give?
**A.** Its Ki is 65 nM.
